SENP6 block: SENP6 protease inhibitors, primary screen, biochemical, luminescence, uHTS. Sentrin-specific protease 6 (Homo sapiens), Q9GZR1. Recombinant SENP6 catalytic domain, aminoluciferin luminescence. inhibition, % at 10 µM. 330,000 compounds, 1.8% hits;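 active means inhibition above about 50% at the single tested dose, limit read from the data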
Apaf1 inhib: inhibitors of human Apaf-1 apoptosome, primary screen, biochemical, DEVD-Rh110 fluorescence, uHTS | Apoptotic protease-activating factor 1 (Homo sapiens), O14727 | reconstituted apoptosome caspase-3 activity | inhibition, % at 20 µM | 330,000 compounds, 0.71% hits | AID 489030, 2010; active means inhibition of at least 40% at 20 µM
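Assay system: Apoptosome proteins | Medium: pH 7.5 Hepes buffer with CHAPS, BSA, DTT | Also added: Cytochrome c and DEVD-Rh110 substrate | Times: 30 min plus 50 min, RT | Detection: Rhodamine 110 fluorescence at Ex 480/Em 540 nm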
UBC13 inh: UBC13 polyubiquitin chain formation inhibitors, primary screen, biochemical, TR-FRET, uHTS. 330,000 compounds, 0.47% hits. inhibition, % at 20 µM. AID 485273, 2010. Ubiquitin-conjugating enzyme E2 N (Homo sapiens), P61088; in the data active means inhibition above about 45%, passing the limit was not always enough
Target sequence (P61088 whole entry, looked up): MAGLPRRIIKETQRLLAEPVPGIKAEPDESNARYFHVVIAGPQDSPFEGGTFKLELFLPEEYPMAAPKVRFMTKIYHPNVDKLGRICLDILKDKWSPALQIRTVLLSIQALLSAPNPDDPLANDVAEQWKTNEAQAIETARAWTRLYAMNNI
SENP8 block-1: human SENP8 protease inhibitors, primary screen, biochemical, fluorescence, Nedd8 protein substrate, uHTS | Sentrin-specific protease 8 (Homo sapiens), Q96LD8 | recombinant SENP8 | inhibition, % at 20 µM | 360,000 compounds, 0.64% hits; in the data active means inhibition mostly above about 40%, no sharp cut-off; inactive means mostly below about 27%
SENP7 inh: SENP7 protease inhibitors, primary screen, biochemical, luminescence, uHTS; recombinant SENP7, Z-RLRGG-aminoluciferin luminescence, 40 min; inhibition, % at 5 µM; 330,000 compounds, 1.5% hits; AID 434973, 2010;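 active means inhibition above about 50% at the single test dose, limit read from the data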
Target sequence (Q9BQF6 706-1050 limits assumed): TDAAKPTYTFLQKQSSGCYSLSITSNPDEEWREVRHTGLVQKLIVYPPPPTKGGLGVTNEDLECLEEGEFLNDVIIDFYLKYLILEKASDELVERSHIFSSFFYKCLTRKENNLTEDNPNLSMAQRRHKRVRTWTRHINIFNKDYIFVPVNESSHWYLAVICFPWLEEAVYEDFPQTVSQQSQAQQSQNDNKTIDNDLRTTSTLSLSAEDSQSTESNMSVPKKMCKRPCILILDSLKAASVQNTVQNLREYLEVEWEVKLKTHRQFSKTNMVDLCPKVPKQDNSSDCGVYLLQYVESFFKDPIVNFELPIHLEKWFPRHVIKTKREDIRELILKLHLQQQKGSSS
SENP8 block-2: SENP8 protease inhibitors, primary screen, biochemical, luminescence. Sentrin-specific protease 8 (Homo sapiens), Q96LD8. purified SENP8, Z-RLRGG-aminoluciferin cleavage. inhibition, % at 10 µM. 330,000 compounds, 1.2% hits. AID 2540, 2010; in the data active means inhibition above about 50%
SENP8 confirm: SENP8 protease inhibitors, retest, confirmation, biochemical, luminescence, single concentration. Recombinant SENP8, Z-RLRGG-aminoluciferin luminescence, 60 min. AID 488912, 2010. shares compounds with SENP7 inh. inhibition, % at 12.5 µM. 6,200 compounds, 40% hits;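 active means mean inhibition across replicates above about 50%, limit read from the data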
SENP6 conf: SENP6 protease inhibitors, confirmation, biochemical, luminescence, single concentration. shares compounds with SENP7 inh. recombinant SENP6, Z-RLRGG-aminoluciferin luminescence. inhibition, % at 12.5 µM. 6,200 compounds, 58% hits
SENP7 conf: SENP7 protease inhibitors, retest, confirmation, biochemical, luminescence, single concentration. shares compounds with SENP7 inh. recombinant SENP7, Z-RLRGG-aminoluciferin luminescence, 40 min. inhibition, % at 12.5 µM. 6,200 compounds, 69% hits
Casp3 select: caspase-3 protease inhibitors, confirmation, selectivity assay for SENP inhibitor project, biochemical, single concentration; inhibition, % at 12.5 µM; shares compounds with SENP7 inh; 6,200 compounds, 60% hits; AID 488918, 2010; purified caspase-3, Z-DEVD-aminoluciferin luminescence, 60 min;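 active means mean inhibition above about 50%, limit read from the data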
Luc interf: interferes with luciferase luminescence in SENP counter-screen. shares compounds with SENP7 inh. inhibition, % at 12.5 µM. AID 488919. Pre-incubated SENP8/Z-RLRGG-aminoluciferin, luciferase luminescence interference. 6,200 compounds, 39% hits;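 active means mean inhibition above about 50% when retested at one dose, limit read from the data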
Of the large screens only hits and unclear results are named; the others gave an inactive call (follow-up assays come after a bar, where shown). Most compounds without a hit are left out; they make up all but 3% or so of the library.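 How the source made its calls, unless noted: active means mean inhibition above about 50% in the one-dose retest (limit read from the data); inactive means the rest.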

O=C(NCc1ccc2c(c1)OCO2)c1cnc2ccccn2c1=O	none
COc1ccc(S(=O)(=O)N2CCC(C(=O)NCCCn3ccnc3)CC2)cc1C	none
c1ccc(-c2nc(-c3cccs3)[nH]c2-c2ccccc2)cc1	none
COCn1c(-c2cccc(Br)c2)nc2ccccc21	SENP6 block 51 | SENP8 confirm inactive | SENP6 conf inactive | SENP7 conf 65 | Casp3 select inactive | Luc interf 55
CCN(C(=O)COC(=O)C1CCN(S(=O)(=O)c2ccc3c(c2)OCCO3)CC1)C1CCCCC1	none
Clc1ccccc1-c1nnc(-c2ccc3c(c2)OCO3)o1	SENP6 block 92, SENP7 inh 90, SENP8 block-2 89 | SENP8 confirm 64 | SENP6 conf 94 | SENP7 conf 95 | Casp3 select 79 | Luc interf 59
CC(C)CN1C(=O)c2ccc(NC(=O)Cc3ccccc3)cc2C1=O	none
Cc1ncoc1C(=O)Nc1cccc(Cl)c1	SENP6 block 50.2, SENP7 inh 63.9 | SENP8 confirm 60.2 | SENP6 conf 58.5 | SENP7 conf 86.0 | Casp3 select 79.8 | Luc interf 56.9
CCCN1CCC(N2CCN(c3ccc([N+](=O)[O-])cc3)CC2)CC1	none
Cc1cc2occ(CC(=O)NC3(C)CCS(=O)(=O)C3)c2cc1C (centres undefined)	none
Cc1ccc(C(=O)NCCN2C3=NC[C@H](C)N3C[C@H]2Cc2ccc(O)cc2)cc1Br	none
COc1ccc2[nH]c3c(=O)n(Cc4ccc(C(=O)N5CCCC5)cc4)c(=S)[nH]c3c2c1	SENP6 block 66 | SENP8 confirm inactive | SENP6 conf inactive | SENP7 conf inactive | Casp3 select inactive | Luc interf inactive
CC(=NNC(=O)c1ccncc1)c1ccccc1Cl	none (no result: SENP6 block, Apaf1 inhib, UBC13 inh, SENP7 inh, SENP8 block-2)
c1ccc2cc(OCc3nc4ccccc4[nH]3)ccc2c1	SENP6 block 87, SENP7 inh 77, SENP8 block-2 80 | SENP8 confirm inactive | SENP6 conf 68 | SENP7 conf 95 | Casp3 select 66 | Luc interf inactive
O=C1NC(=O)/C(=C\c2ccc(OCc3cccc([N+](=O)[O-])c3)cc2)N1	none
O=C(Oc1ccc(-n2cnnn2)cc1)c1ccccc1	none
COC(=O)[C@H](Cc1ccccc1)NC(=O)Cn1cnc(C(=O)Nc2ccc(C)c(C)c2)n1	none (no result: SENP6 block, UBC13 inh, SENP8 block-2)
Cc1ccc(NC(=O)NC2CCCCCCC2)cc1	none
Cc1ccc(/C=N/Nc2nc3ccccc3s2)o1	SENP6 block 96.7, SENP7 inh 82.6, SENP8 block-2 90.1 | SENP8 confirm 83.5 | SENP6 conf 84.1 | SENP7 conf 98.7 | Casp3 select 81.1 | Luc interf inactive
COc1ccc(-c2ccc(CN3C(C)C(=O)N(Cc4cn(CCC5OCCO5)nn4)CCS3(=O)=O)cc2)cc1 (centres undefined)	none (no result: SENP6 block, Apaf1 inhib, UBC13 inh, SENP7 inh, SENP8 block-2)
COc1ccc(C(=O)Nc2ccc3ccccc3c2)c(OC)c1	SENP6 block 87.3, SENP7 inh 91.3, SENP8 block-2 87.2 | SENP8 confirm 91.3 | SENP6 conf 91.4 | SENP7 conf 98.5 | Casp3 select 76.6 | Luc interf 72.2
O=Cc1ccc(-c2ccc(Cl)cc2Cl)[nH]1	none
Cn1c(SCCN2CCCC2)nnc1C1CCN(S(=O)(=O)c2ccc(F)cc2)CC1	none
CCOC(=O)[C@]12CCC=C1N(Cc1ccco1)C(=O)[C@H](CC(=O)N1CCN(C(=O)C3CC3)CC1)C2	none (no result: SENP6 block, Apaf1 inhib, UBC13 inh, SENP7 inh, SENP8 block-2)
O=S(=O)(N/N=C/c1ccc2c(c1)OCCO2)c1ccccc1	none
O=C(NC(Cc1c[nH]c2ccccc12)C(=O)O)c1cccc(S(=O)(=O)N2CCCCC2)c1 (centres undefined)	none (no result: SENP6 block, Apaf1 inhib, UBC13 inh, SENP7 inh, SENP8 block-2)
CCCNC(=O)COc1coc(CN2CCN(C(=O)c3ccco3)CC2)cc1=O	none
c1ccc(-c2cc3ccccc3cn2)cc1	SENP6 block 84, SENP7 inh 91, SENP8 block-2 82 | SENP8 confirm 65 | SENP6 conf 85 | SENP7 conf 96 | Casp3 select 77 | Luc interf inactive
COc1ccc(/C=C/C(=O)Nc2ccccc2C(=O)O)cc1	SENP6 block 95, SENP7 inh 96, SENP8 block-2 93 | SENP8 confirm 97 | SENP6 conf 97 | SENP7 conf 100 | Casp3 select 96 | Luc interf 96
O=C(/C=C/c1ccc2c(c1)OCO2)Nc1ccc(Cl)cn1	SENP7 inh 54 | SENP8 confirm inactive | SENP6 conf inactive | SENP7 conf inactive | Casp3 select inactive | Luc interf inactive
Cc1cccc(-n2ncc3c(N4CCC(C)CC4)ncnc32)c1	SENP6 block 61, SENP8 block-2 54 | SENP8 confirm 60 | SENP6 conf 59 | SENP7 conf 83 | Casp3 select inactive | Luc interf inactive
Oc1cccc(/C=N/Nc2cccc3cccnc23)c1	SENP7 inh 91.5, SENP8 block-2 95.9 | SENP8 confirm 96.8 | SENP6 conf 100.0 | SENP7 conf 103.8 | Casp3 select 93.9 | Luc interf 93.4
N#C/C(=C/c1ccco1)c1nc2ccccc2s1	SENP7 inh 78, SENP8 block-2 86 | SENP8 confirm 82 | SENP6 conf 86 | SENP7 conf 95 | Casp3 select 85 | Luc interf 55

High-throughput results as filed in PubChem.
